# Reference: ChEMBL document CHEMBL1141824, “The antiproliferative effect of acridone alkaloids on several cancer cell lines” (J Nat Prod, 1999)
# Assays:
# Type in all cases: functional, cell-based
# CCRF-HSB-2 = assay: Antiproliferative activity against human CCRF-HSB-2 cells after 3 days by alamar blue assay; conditions: CCRF-HSB-2, 72 h
# Method in brief: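 Suspension line maintained in RPMI1640 with 10% FBS. 10⁴ cells per well were preincubated 24 h, then mixed with an equal volume of serially diluted samples (DMSO up to 0.4%) and exposed for 3 days. Staining was alamar Blue for 24 h. Growth was expressed as % of untreated control from blank-subtracted A570−A595. Triplicate points.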
# TGBC11TKB = assay: Antiproliferative activity against human TGBC11TKB cells after 3 days by alamar blue assay; conditions: 72 h
# Method in brief: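 TGBC11TKB, a lymph-node-metastasized gastric cancer line, was grown in DMEM with 5% FBS. 2×10^3 cells per well were plated, grown 24 h, then given medium with serial dilutions (final DMSO ≤0.4%) for 3 days. alamar Blue was then added for 6 h. Read-out was blank-corrected A570−A595 as % of untreated control, in triplicate.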
# B16 = assay: Antiproliferative activity against mouse B16 cells after 3 days by alamar blue assay; conditions: B16, 72 h
# Method in brief: (§1)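 Cells kept in DMEM with 10% heat-inactivated FBS. 2×10^3 cells per well were grown 24 h, then an equal volume of medium with serial sample dilutions was added (DMSO ≤0.4%). After 3 days, alamar Blue was added for 6 h. Proliferation was taken as blank-corrected (A570−A595) as % of untreated growth control. Triplicates.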
# A549 = assay: Antiproliferative activity against human A549 cells after 3 days by alamar blue assay; conditions: A549, 72 h; method in brief: as §1
SMILES,IC50 (CCRF-HSB-2) [µM],IC50 (TGBC11TKB) [µM],IC50 (B16) [µM],IC50 (A549) [µM]
Cn1c2c(O)cccc2c(=O)c2c(O)cc3c(c21)C=CC(C)(C)O3,23.6,16.2,> 40,> 40
CC(C)=CCc1c2c(c3c(c1O)c(=O)c1ccccc1n3C)C=CC(C)(C)O2,> 40,> 40,> 40,> 40
CC(C)=CCc1c2c(c3c(c1O)c(=O)c1cccc(O)c1n3C)C=CC(C)(C)O2,5.41,2.13,8.04,9.37
CC1(C)C=Cc2c(cc(O)c3c(=O)c4ccccc4[nH]c23)O1,3.1,2.07,5.05,6.37
COc1cc2c(c3[nH]c4ccccc4c(=O)c13)C=CC(C)(C)O2,> 40,> 40,> 40,> 40
CC(C)=CCc1c2c(c3[nH]c4c(O)cccc4c(=O)c3c1O)C=CC(C)(C)O2 [ATALAPHYLLININE],2.5,1.43,4.63,6.26
CC1(C)C=Cc2c(cc(O)c3c(=O)c4cccc(O)c4[nH]c23)O1 [ATOLAPHYLLIDINE],4.65,2.83,5.58,6.98
COc1cc(O)c2c(=O)c3ccc(O)c(OC)c3n(C)c2c1 [CITPRESSINE II],> 40,> 40,> 40,> 40
COc1ccc2c(=O)c3c(O)cc4c(c3n(C)c2c1OC)C=CC(C)(C)O4 [CITRACRIDONE II],> 40,> 40,> 40,> 40
COc1c(O)ccc2c(=O)c3c(O)cc4c(c3n(C)c12)C=CC(C)(C)O4 [CITRACRIDONE I],> 40,> 40,> 40,> 40
COc1cc(O)c2c(=O)c3cccc(O)c3n(C)c2c1OC [CITRUSININE-I],> 40,> 40,> 40,> 40
CC(C)=CCc1c(O)cc(O)c2c(=O)c3ccccc3n(C)c12 [GLYCOCITRINE II],> 40,> 40,> 40,> 40
COc1cc(O)c2c(=O)c3cccc(O)c3n(C)c2c1CC=C(C)C [GLYCOCITRINE I],> 40,> 40,> 40,> 40
COc1cc(O)c2c(=O)c3ccc(OC)c(O)c3n(C)c2c1 [GRANDISINE I],29.2,19.3,> 40,24.4
Cn1c2ccccc2c(=O)c2c(O)cc3c(c21)C=CC(C)(C)O3 [NORACRONYCINE],> 40,> 40,> 40,> 40
